In publication PMC10651777 (Blood, 2022):

How the values were obtained:
[1] = Plasma pharmacokinetics at steady state; type: in vivo, human; details: for Cmax: human, plasma, oral, Mean Cmax, steady state
In short: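 Patients with relapsed/refractory AML or secondary AML received venetoclax daily on days 1–28 (3–5-day ramp-up to 400, 600 or 800 mg) plus idasanutlin 150, 200 or 400 mg daily or 300 mg twice daily on days 1–5 of 28-day cycles. Noncompartmental analysis of venetoclax plasma concentration–time data; summary statistics of steady-state Cmax and trough. Data from 49 patients across 5 cohorts.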

[2] = tested on: Macrophage inhibitory cytokine-1 (MIC-1); test: Serum MIC-1 ELISA; type: in vivo, human; details: day 5; idasa 150 to 400 mg daily for 5 days
In short: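 Serum from patients with relapsed/refractory or secondary AML on venetoclax plus idasanutlin. Idasanutlin was given daily or twice daily on days 1–5 of 28-day cycles. MIC-1 was quantified by a human GDF-15 immunoassay kit (ELISA).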

AML = details: idasa monotherapy, cited from earlier work
MIC-1 = details: day 5 of treatment, 100 mg daily for 5 days, PV; cited from earlier work
[3] = tested on: R/R AML and newly diagnosed patients with AML unfit for intensive chemotherapy; details: ven monotherapy; cited from earlier work
[4] = Cohort B1.2.1, n = 5, ven 600 mg, idasa 150 mg

COc1cc(C(=O)O)ccc1NC(=O)[C@@H]1N[C@@H](CC(C)(C)C)[C@](C#N)(c2ccc(Cl)cc2F)[C@H]1c1cccc(Cl)c1F [idasa, idasanutlin]
Cmax ([1]; 400 mg, Cohort B4, n = 8, ven 400 mg, idasa 400 mg): 7110 ng/mL
Cmax [1, 4]: 3220 ng/mL
MIC-1 increases [2]: 10- to 20 fold
All-grade diarrhea rate (AML; 400-800 mg twice daily microprecipitated bulk powder): 91.3%
All-grade nausea rate (AML): 73.9%
All-grade vomiting rate (AML): 39.1%
CR/CRi/MLFS rate (antileukemic response) (AML): 21%
Rate of grade ≥3 diarrhea (AML): 23.9%
Rate of grade ≥3 nausea (AML): 0%
Plasma MIC-1 levels increase (MIC-1): 4.8 fold

CC1(C)CCC(CN2CCN(c3ccc(C(=O)NS(=O)(=O)c4ccc(NCC5CCOCC5)c([N+](=O)[O-])c4)c(Oc4cnc5[nH]ccc5c4)c3)CC2)=C(c2ccc(Cl)cc2)C1 [ven, Venetoclax]
Cmax [1, 4]: 1450 ng/mL
Impact of the coadministration of idasa on ven pharmacokinetics ([1]; in vivo): no significant impact
Pharmacokinetics of ven in this combination ([1]; vs historical ven monotherapy): comparable to ven monotherapy
All-grade diarrhea rate [3]: 56%
All-grade nausea rate [3]: 59%
All-grade vomiting rate [3]: 41%
CR/CRi rate (CRc) [3]: 19%
Rate of grade ≥3 diarrhea [3]: 6%
Rate of grade ≥3 nausea [3]: 6%
